# NSD2 HMT inh: inhibitors of human histone methyltransferase NSD2. inhibition, % at 12.5 µM. NSD2 peptide methylation, AlphaScreen, 120 min. O96028. 310,000 tested, 0.54% active. AID 743445; in the data active means inhibition above about 50%
# TDP2 absorb: blocks human TDP2 phosphodiesterase activity | O95551 | recombinant TDP2, T5PNP hydrolysis, p-nitrophenol absorbance 415 nm | inhibition, % at 12.8 µM | 370,000 tested, 0.34% active;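 active means inhibition above the mean of all tested compounds plus 3 SD, set per campaign, cut at about 25% in these data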;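 further: 0% = DMSO with enzyme and 100% = buffer with substrate but no TDP2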
#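 test system = human TDP2 enzyme | input = TDP2 enzyme at 120 nM final | medium = 50 mM Tris-HCl pH 7.5 with Mg2+, KCl, DTT, BSA | also added = T5PNP substrate, 5 mM | times = 2 h at 37 °C | technique = epi absorbance | benchmarks = high control without enzyme, low control DMSO plus TDP2 | replication = each compound tested once, singlicate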
# Casp6 inh: inhibitors of human caspase-6 | inhibition, % at 12.5 µM | AID 686996 | purified caspase-6, Z-VEID-R110 cleavage fluorescence | 350,000 tested, 0.53% active;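 active means mean inhibition across replicates at least about 35%, with every replicate also reaching that limit, limit read from the data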;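 further: 0% = median of neutral control wells and 100% = no fluorescence left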
# LEDGF integ inh: blocks HIV-1 LEDGF/p75-dependent DNA integration; TR-FRET IN-LEDGF/p75 DNA integration, Eu/Cy5; inhibition, % at 3.7 µM; 370,000 tested, 0.64% active; AID 743269;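 active means inhibition above the screen-wide mean plus 3 SD, cut at about 13% in these data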;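 further: signal is the Cy5 over europium emission ratio at 671 and 618 nm; 0% = plate median of compound wells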
# UHRF1 MBD2 ctr: blocks human UHRF1 binding to methylated DNA; AID 687016; UHRF1 binding to methylated oligo, TR-FRET; inhibition, % at 4.4 µM; 370,000 tested, 0.75% active; in the data active means inhibition above about 21%;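 further: UHRF1 SRA domain binding a hemimethylated CpG hairpin DNA probe; 0% = median of test compound wells and 100% = reference inhibitor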
# MBD2 DNA inh: MBD2-methylated oligo binding inhibition. Q9UBB5. 370,000 tested, 0.31% active. inhibition, % at 4.4 µM. TR-FRET, MBD2 binding to methylated oligonucleotide; in the data active means inhibition above about 13%
# IN multimer act: activates HIV-1 integrase multimerization in LEDGF counter-screen | shares compounds with LEDGF integ inh | TR-FRET HIV-1 integrase multimerization, biochemical | activation, % at 7.7 µM | 2,000 tested, 17% active; in the data active means activation above about 8.9%
# TR-FRET interf: optically interferes with TR-FRET readout in LEDGF counter-screen; shares compounds with LEDGF integ inh; TR-FRET optical interference counterscreen, HIV-1 IN multimerization; inhibition, % at 7.7 µM; 2,000 tested, under 10 active; AID 1053135;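 active means inhibition above the mean over all tested compounds plus 3 SD, which no compound reached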;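 further: 0% = integrase with antibodies and DMSO and 100% = antibodies without integrase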
# IN-LEDGF confirm: confirmation of HIV-1 LEDGF/p75-dependent integration inhibitors. TR-FRET LEDGF/p75-dependent HIV-1 integration, biochemical. inhibition, % at 3.7 µM. 2,000 tested, 36% active. AID 1053136. shares compounds with LEDGF integ inh; in the data active means inhibition above about 14%
# The depositor's hits bear a star; · = no result given. Shown are actives, neighbours in structure and some others; about 1.8% of the full set was active somewhere.
SMILES,NSD2 HMT inh,TDP2 absorb,Casp6 inh,LEDGF integ inh,UHRF1 MBD2 ctr,MBD2 DNA inh,IN multimer act,TR-FRET interf,IN-LEDGF confirm
CC1=C(n2nnc([N+](=O)[O-])n2)C(c2cccnc2)C(C#N)=C(N)O1 (stereo not drawn),7,13,·,30*,2,-2,2,-9,-2
CCOC(=O)c1[nH]c2c(c1C)C(=O)CC(c1ccco1)C2 (stereo not drawn),·,2,33,6,18,4,·,·,·
CCOc1ccc(N2CSC3=C(C#N)C(c4ccco4)CC(=O)N3C2)cc1 (stereo not drawn),·,34*,23,47*,67*,29*,15*,-76,41*
Cc1nn(C)c(-c2n[nH]c(=S)n2Cc2ccco2)c1Cl,7,1,-3,20*,8,7,1,-5,-6
CC(C)[C@H](NS(=O)(=O)c1ccc2c(c1)OCCO2)C(=O)OCC(=O)Nc1cccc(Cl)c1Cl,-2,-6,·,18*,-3,-6,1,-4,-1
O=C(C=C1SCCS1)/C=C/c1ccco1,-1,-8,·,14*,1,2,5,-27,35*
O=C1/C(=C/c2ccco2)CCc2ccccc21,11,5,0,6,3,-1,·,·,·
Nc1ccc2c(c1)C/C(=C/c1ccco1)C2=O,-1,1,·,49*,69*,24*,19*,-95,25*
COc1cccc(CNC(=O)C[C@@H]2CC[C@H](NC(=O)C3CCOCC3)[C@H](CO)O2)c1,·,·,4,·,·,·,·,·,·
COc1ccccc1N(CC(=O)NCc1ccco1)S(=O)(=O)c1ccc(C)cc1,·,10,50*,23*,29*,8,5,-17,28*
C[C@@H]1CN([C@@H](C)CO)C(=O)c2cc(C#Cc3ccccc3F)cnc2O[C@H]1CN(C)S(=O)(=O)c1ccccc1F,·,·,1,·,·,·,·,·,·
O=C(NC(Cc1ccccc1)C(=O)O)/C(=C\c1ccccc1F)NC(=O)c1ccccc1 (stereo not drawn),-2,8,-1,2,-2,-2,·,·,·
COc1cc(NC(=S)NCc2cccnc2)c(OC)cc1Cl,-1,5,0,80*,-2,-1,1,-4,2
Cc1cccc(C)c1NC(=O)C1(NC(=O)C2CCC(=O)N2)CCCCC1 (stereo not drawn),-3,6,·,-3,9,2,·,·,·
COc1ccccc1N1C(=O)CC(Nc2ccc(N3CCOCC3)cc2)C1=O (stereo not drawn),13,11,·,15*,1,0,1,-3,-3
O=C(C(O)c1ccc(Br)cc1)N1CCC(Nc2ccc3[nH]ncc3c2)CC1 (stereo not drawn),·,4,6,17*,-5,-3,5,-25,1
Cc1cccc(C)c1NC(=O)CCCCCC1NC(=O)NC1C (stereo not drawn),24,9,1,20*,-1,-2,-2,9,10
O=S(=O)(c1ccccc1)c1ccc(NCc2ccco2)cc1,-2,-4,·,0,11,0,·,·,·
COc1ccc(CCNC(=O)c2ccc(NC(=O)CC3SC(N4CCCC4)=NC3=O)cc2)cc1 (stereo not drawn),-2,4,-4,1,5,-3,·,·,·
O=C1CC(c2ccco2)CC(O)=C1C=NCC1NCCc2ccccc21 (stereo not drawn),3,8,·,23*,-3,-7,4,-15,6
COc1ccc(NC(=S)Nc2ccc3cn[nH]c3c2)cc1,·,-27,4,3,-6,-10,·,·,·
N#CC1=C(N)Oc2cc(N)ccc2C1c1cccc(F)c1 (stereo not drawn),-1,3,3,15*,-2,-3,0,0,-6
C[C@@H]1CN([C@@H](C)CO)C(=O)c2cc(NS(C)(=O)=O)ccc2O[C@@H](C)CCCCO[C@H]1CN(C)C(=O)c1ccccc1,·,·,-2,·,·,·,·,·,·
CCOC(=O)c1ccc(N2CSC3=C(C#N)C(c4ccc(OC)cc4OC)CC(=O)N3C2)cc1 (stereo not drawn),·,8,0,0,-1,-3,·,·,·
O=C1OCC2=Nc3cccc4cccc(c34)N12,-3,4,0,-6,-11,-10,·,·,·
SMILES,NSD2 HMT inh,TDP2 absorb,Casp6 inh,LEDGF integ inh,UHRF1 MBD2 ctr,MBD2 DNA inh,IN multimer act,TR-FRET interf,IN-LEDGF confirm
O=C(Nc1ccccc1N1CCOCC1)c1cccc(S(=O)(=O)Nc2ccccc2F)c1,·,-3,3,5,2,-4,·,·,·
O=C(NCCCN1CCCC1=O)c1cc2nc(-c3ccco3)cc(C(F)(F)F)n2n1,3,-7,4,20*,-2,-2,-1,3,6
C[C@@H]1CCCCO[C@H](CN(C)C(=O)CCC(F)(F)F)[C@H](C)CN([C@H](C)CO)C(=O)c2cc(NS(=O)(=O)c3ccccc3)ccc2O1,·,·,1,·,·,·,·,·,·
O=C(CSc1nc2ccsc2c(=O)n1CC1CCC(C(=O)O)CC1)c1ccc(F)cc1 (stereo not drawn),1,10,-4,5,-1,-3,·,·,·
C(=N\NCc1ccccc1)/c1ccc2ncccc2c1,2,-2,-1,-1,0,4,·,·,·
O=C(CSc1ccccc1)Nc1cccc(NC(=O)c2ccco2)c1,·,-5,2,16*,0,6,1,-5,-9
C[C@@H]1CN([C@H](C)CO)C(=O)CCCn2cc(nn2)CO[C@H]1CN(C)C(=O)CCC(F)(F)F,·,7,-2,-5,4,2,·,·,·
c1coc(-c2ccnc3nc(-n4cccc4)nn23)c1,-2,-5,6,17*,-6,6,1,-5,8
Cc1noc(C)c1NC(=O)N[C@H]1CC[C@H](CCNC(=O)C2CCCCC2)O[C@@H]1CO,·,·,-2,·,·,·,·,·,·
Cc1ccc(-c2ccc(=O)n(CC(=O)NCCCN3CCCCC3C)n2)cc1 (stereo not drawn),-1,-14,·,24*,1,2,0,-1,-2
NC(=O)/C(=C\c1ccco1)NC(=O)c1ccco1,3,-8,6,14*,-1,-8,2,-10,3
O=C(CCSc1ccccc1)Nc1nnc(-c2ccccc2)o1,·,-8,-1,16*,-1,2,-3,16,2
CC(=O)N(C)C[C@H]1Oc2cc(C#Cc3cccnc3)ccc2S(=O)(=O)N([C@H](C)CO)C[C@H]1C,·,·,6,·,·,·,·,·,·
COc1ccc(NC(=O)N2CCCC2C(=O)NC23CC4CC(CC(C4)C2)C3)cc1 (stereo not drawn),-2,-7,3,0,3,8,·,·,·
